From ChEMBL document CHEMBL6134766, “Design, synthesis, and evaluation of benzhydrylpiperazine-based novel dual COX-2/5-LOX inhibitors with anti-inflammatory and anti-cancer activity” (RSC Med Chem, 2025)
The source made the active and inactive calls. The rule behind the calls is not given here.

What was measured:
[1] = Toxicity in Wistar rat assessed as change in serum urea level at 10 mg/kg, po; assay type: organism-based; settings: in vivo
Procedure, shortened: (§1)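 Rats dosed orally in 0.3% Na CMC; retro-orbital blood clotted at room temperature, serum separated at 2000 rpm, 20 min, 4 °C; ALT, AST, creatinine and urea by commercial kits; n = 6 per group, mean ± SD; Tukey test after repeated-measures one-way ANOVA.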

[2] = test system: Rattus norvegicus; test: Anti-inflammatory activity in carrageenan-induced paw edema Wistar rat model assessed as swelling thickness of paw at 10 mg/kg, po measured immediately by digital vernier caliper (reference value: 3.48 +/- 0.21 millimeter); assay type: functional
[3] = test system: Gastric mucosa; test: Antioxidant activity in gastric mucosal tissue in Wistar rat assessed as increase in GSH level at 10 mg/kg, po; assay type: functional, organism-based
Procedure, shortened: (§2)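 Fasted rats (n = 6/group) gavaged once daily for 3 days in 0.3% Na CMC and sacrificed 6 h after the final dose. Randomly chosen stomachs homogenized in cold PBS pH 7.4 and centrifuged at 1000 rpm for 10 min at 4 °C. Supernatant protein measured by Bradford assay; GSH and nitrate then measured by reported methods.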

[4] = test system: Rattus norvegicus; test: Anti-inflammatory activity in carrageenan-induced paw edema Wistar rat model assessed as decrease in TNF-alpha level in paw tissue at 10 mg/kg, po measured for 6 hrs by ELISA; assay type: functional, organism-based
Procedure, shortened: (§3)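 Paw tissue taken from carrageenan-edema rats dosed orally at 5, 10 or 20 mg kg−1. Tissue rinsed in PBS pH 7.4, minced, homogenized, filtered and centrifuged at 2000 rpm for 20 min at 4 °C. Supernatant assayed by ELISA for PGE2, IL-6, TNF-α and IL-10. Data as mean ± SD.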

[5] = test system: Rattus norvegicus; test: Anti-inflammatory activity in carrageenan-induced paw edema Wistar rat model assessed as swelling thickness of paw at 10 mg/kg, po measured after 5 hrs by digital vernier caliper (reference value: 8.47 +/- 0.32 millimeter); assay type: functional
[6] = test system: Gastric mucosa; test: Antioxidant activity in gastric mucosal tissue in Wistar rat assessed as decrease in nitrite level at 10 mg/kg, po; assay type: functional, organism-based; procedure, shortened: as §2
[7] = test system: Rattus norvegicus; test: Anti-inflammatory activity in carrageenan-induced paw edema Wistar rat model assessed as swelling thickness of paw at 10 mg/kg, po measured after 2 hrs by digital vernier caliper (reference value: 8.65 +/- 0.53 millimeter); assay type: functional
[8] = test system: Rattus norvegicus; test: Anti-inflammatory activity in carrageenan-induced paw edema Wistar rat model assessed as swelling thickness of paw at 10 mg/kg, po measured after 4 hrs by digital vernier caliper (reference value: 8.36 +/- 0.78 millimeter); assay type: functional
[9] = Toxicity in Wistar rat assessed as change in serum creatinine level at 10 mg/kg, po; assay type: organism-based; settings: in vivo; procedure, shortened: as §1
[10] = test system: Rattus norvegicus; test: Anti-inflammatory activity in carrageenan-induced paw edema Wistar rat model assessed as swelling thickness of paw at 10 mg/kg, po measured after 6 hrs by digital vernier caliper (reference value: 8.33 +/- 0.42 millimeter); assay type: functional
[11] = Toxicity in fasting Wistar rat assessed as ulcer score at 10 mg/kg, po via gavage treated for 3 days consecutively by H and E staining based analysis (reference value: 0); assay type: organism-based; settings: in vivo, 72 h, time 3 day
Procedure, shortened: (§4)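 Fasted rats, n = 6/group, gavaged once daily for 3 days in 0.3% Na CMC (vehicle control 0.3% CMC); killed under anaesthesia 6 h after day-3 dose; stomachs saline-washed, mucosa examined with hand lens; ulcer score, index and % ulceration by reported scoring; some stomachs formalin-fixed, H&E stained.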

[12] = test system: Gastric mucosa; test: Antioxidant activity in gastric mucosal tissue in Wistar rat assessed as increase in SOD level at 10 mg/kg, po; assay type: functional, organism-based
Procedure, shortened: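 Gastric tissue from fasted rats (dosed orally once daily for 3 days in 0.3% Na CMC) homogenized in cold PBS pH 7.4, centrifuged 1000 rpm, 10 min, 4 °C; protein by Bradford; SOD measured in supernatant per reported procedure.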

[13] = test system: Rattus norvegicus; test: Anti-inflammatory activity in carrageenan-induced paw edema Wistar rat model assessed as increase in IL-10 level in paw tissue at 10 mg/kg, po measured for 6 hrs by ELISA; assay type: functional, organism-based; procedure, shortened: as §3
[14] = test system: Rattus norvegicus; test: Analgesic activity in acetic acid-induced pain Wistar rat model assessed as number of writhing at 10 mg/kg, po pretreated for 30 mins followed by acetic acid treatment measured for 30 mins by writhing test (reference value: 40.33 +/- 3.01); assay type: functional; settings: time 60 min, 1 h
[15] = Toxicity in fasting Wistar rat assessed as ulcer index at 10 mg/kg, po via gavage treated for 3 days consecutively by H and E staining based analysis (reference value: 0); assay type: organism-based; settings: in vivo, 72 h, time 3 day; procedure, shortened: as §4
[16] = test system: Rattus norvegicus; test: Anti-inflammatory activity in carrageenan-induced paw edema Wistar rat model assessed as decrease in IL-6 level in paw tissue at 10 mg/kg, po measured for 6 hrs by ELISA; assay type: functional, organism-based; procedure, shortened: as §3
[17] = Toxicity in Wistar rat assessed as change in serum AST level at 10 mg/kg, po; assay type: organism-based; settings: in vivo; procedure, shortened: as §1
[18] = test system: Rattus norvegicus; test: Anti-inflammatory activity in carrageenan-induced paw edema Wistar rat model assessed as swelling thickness of paw at 10 mg/kg, po measured after 3 hrs by digital vernier caliper (reference value: 8.56 +/- 0.45 millimeter); assay type: functional
[19] = test system: Rattus norvegicus; test: Anti-inflammatory activity in carrageenan-induced paw edema Wistar rat model assessed as swelling thickness of paw at 10 mg/kg, po measured after 1 hr by digital vernier caliper (reference value: 8.47 +/- 0.25 millimeter); assay type: functional
[20] = Toxicity in fasting Wistar rat assessed as ulceration at 10 mg/kg, po via gavage treated for 3 days consecutively by H and E staining based analysis (reference value: 0 %); assay type: organism-based; settings: in vivo, 72 h, time 3 day; procedure, shortened: as §4
[21] = Toxicity in Wistar rat assessed as change in serum ALT level at 10 mg/kg, po; assay type: organism-based; settings: in vivo; procedure, shortened: as §1

COc1ccc2c(c1)c(CC(=O)O)c(C)n2C(=O)c1ccc(Cl)cc1 [INDOMETHACIN]
Activity [1]: Toxic | Activity [2]: 3.37 mm | Activity [3]: Active | Activity [4]: Active | Activity [5]: 3.17 mm | Activity [6]: Active | Activity [7]: 3.73 mm | Activity [8]: 3.14 mm | Activity [9]: Toxic | Activity [10]: 3.29 mm | Activity [11]: 3.041 | Activity [12]: Active | Activity [13]: Active | Activity [14]: 16.5 | UI [15]: 304.16 | Activity [16]: Active | Activity [17]: Toxic | Activity [18]: 3.38 mm | Activity [19]: 3.74 mm | Activity [20]: 100% | Activity [21]: Toxic
